Results reported in ChEMBL document CHEMBL1136812, “Structure-activity relationships of dimethindene derivatives as new M2-selective muscarinic receptor antagonists” (J Med Chem, 2003).

Experiments:
Assay type in all cases: cell-based
[1] = biological target: T1, Muscarinic acetylcholine receptor M5 (Homo sapiens, UniProt P08912); test: Binding affinity towards cloned human muscarinic acetylcholine receptor M5 stably expressed in CHO-K1 cells using [3H]N-methylscopolamine
T1 sequence (P08912 whole entry): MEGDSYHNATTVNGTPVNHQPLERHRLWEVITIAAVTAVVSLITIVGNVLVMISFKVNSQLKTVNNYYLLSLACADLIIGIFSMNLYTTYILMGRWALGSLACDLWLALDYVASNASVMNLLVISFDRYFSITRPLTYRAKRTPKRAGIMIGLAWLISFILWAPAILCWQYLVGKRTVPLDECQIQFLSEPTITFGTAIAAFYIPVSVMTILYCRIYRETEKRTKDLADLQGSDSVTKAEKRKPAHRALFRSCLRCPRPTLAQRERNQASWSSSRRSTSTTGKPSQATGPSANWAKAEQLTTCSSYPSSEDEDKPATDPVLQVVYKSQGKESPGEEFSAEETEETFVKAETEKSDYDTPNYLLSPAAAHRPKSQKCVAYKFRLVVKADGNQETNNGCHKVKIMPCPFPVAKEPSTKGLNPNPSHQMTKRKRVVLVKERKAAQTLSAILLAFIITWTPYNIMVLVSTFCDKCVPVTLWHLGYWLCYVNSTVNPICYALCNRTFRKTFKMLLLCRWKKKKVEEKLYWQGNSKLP

Histamine H1 receptor = Histamine H1 receptor (Homo sapiens, UniProt P35367); test: Compound was evaluated for binding affinity towards cloned human histamine H1 receptors stably expressed in CHO-K1 cells using [3H]mepyramine
Sequence of Histamine H1 receptor (P35367 whole entry): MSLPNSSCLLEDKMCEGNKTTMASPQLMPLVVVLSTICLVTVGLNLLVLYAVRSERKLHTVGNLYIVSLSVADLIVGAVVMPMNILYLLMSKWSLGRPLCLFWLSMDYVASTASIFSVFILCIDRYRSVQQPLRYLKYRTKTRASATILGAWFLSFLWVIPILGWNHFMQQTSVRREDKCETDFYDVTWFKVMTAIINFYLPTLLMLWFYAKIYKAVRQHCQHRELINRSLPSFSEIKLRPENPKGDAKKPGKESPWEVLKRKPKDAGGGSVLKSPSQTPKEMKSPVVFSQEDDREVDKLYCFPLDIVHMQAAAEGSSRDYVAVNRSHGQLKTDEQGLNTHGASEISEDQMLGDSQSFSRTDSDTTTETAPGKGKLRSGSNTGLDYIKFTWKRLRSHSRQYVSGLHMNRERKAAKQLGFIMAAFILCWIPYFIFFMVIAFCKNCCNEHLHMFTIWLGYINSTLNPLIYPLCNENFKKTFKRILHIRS
Outline: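 CHO-K1 membranes with stable human H1 receptor, 18 µg/mL final protein. […] Nonspecific binding with 0.1 mM terfenadine. Filtered and counted. Ki by Cheng-Prusoff. pKi mean ± SD, ≥3 experiments in duplicate.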

[2] = biological target: T2, Muscarinic acetylcholine receptor M4 (Homo sapiens, UniProt P08173); test: Binding affinity towards cloned human muscarinic acetylcholine receptor M4 stably expressed in CHO-K1 cells using [3H]N-methylscopolamine
T2 sequence (P08173 whole entry): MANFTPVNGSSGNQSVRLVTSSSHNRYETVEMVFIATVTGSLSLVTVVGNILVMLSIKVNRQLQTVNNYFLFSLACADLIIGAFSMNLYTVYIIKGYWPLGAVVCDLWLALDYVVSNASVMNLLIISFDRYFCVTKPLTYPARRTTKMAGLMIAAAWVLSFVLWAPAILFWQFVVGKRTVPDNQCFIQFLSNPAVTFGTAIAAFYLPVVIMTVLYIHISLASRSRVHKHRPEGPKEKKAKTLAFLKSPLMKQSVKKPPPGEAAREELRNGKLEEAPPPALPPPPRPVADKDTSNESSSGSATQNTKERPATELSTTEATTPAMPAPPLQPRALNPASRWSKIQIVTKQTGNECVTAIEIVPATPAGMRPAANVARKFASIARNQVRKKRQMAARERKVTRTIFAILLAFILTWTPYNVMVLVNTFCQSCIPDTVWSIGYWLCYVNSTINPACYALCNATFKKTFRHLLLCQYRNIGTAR

[3] = biological target: T3, Muscarinic acetylcholine receptor M1 (Homo sapiens, UniProt P11229); test: Binding affinity towards cloned human muscarinic acetylcholine receptor M1 stably expressed in CHO-K1 cells using [3H]N-methylscopolamine
T3 sequence (P11229 whole entry): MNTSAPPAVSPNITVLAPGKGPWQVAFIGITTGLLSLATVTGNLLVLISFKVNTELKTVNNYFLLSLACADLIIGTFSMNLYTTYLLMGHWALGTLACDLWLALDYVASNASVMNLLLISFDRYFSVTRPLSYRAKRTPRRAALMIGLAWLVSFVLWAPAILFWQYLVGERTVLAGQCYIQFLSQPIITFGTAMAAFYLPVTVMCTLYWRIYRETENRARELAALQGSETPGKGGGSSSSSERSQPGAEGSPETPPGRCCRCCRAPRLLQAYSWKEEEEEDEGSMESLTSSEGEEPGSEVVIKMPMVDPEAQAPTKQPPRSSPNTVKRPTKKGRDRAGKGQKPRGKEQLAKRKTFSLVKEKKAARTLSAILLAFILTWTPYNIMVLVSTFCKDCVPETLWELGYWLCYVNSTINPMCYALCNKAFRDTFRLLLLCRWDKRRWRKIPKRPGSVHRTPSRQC

[4] = biological target: T4, Muscarinic acetylcholine receptor M2 (Homo sapiens, UniProt P08172); test: Binding affinity towards cloned human muscarinic acetylcholine receptor M2 stably expressed in CHO-K1 cells using [3H]N-methylscopolamine
T4 sequence (P08172 whole entry): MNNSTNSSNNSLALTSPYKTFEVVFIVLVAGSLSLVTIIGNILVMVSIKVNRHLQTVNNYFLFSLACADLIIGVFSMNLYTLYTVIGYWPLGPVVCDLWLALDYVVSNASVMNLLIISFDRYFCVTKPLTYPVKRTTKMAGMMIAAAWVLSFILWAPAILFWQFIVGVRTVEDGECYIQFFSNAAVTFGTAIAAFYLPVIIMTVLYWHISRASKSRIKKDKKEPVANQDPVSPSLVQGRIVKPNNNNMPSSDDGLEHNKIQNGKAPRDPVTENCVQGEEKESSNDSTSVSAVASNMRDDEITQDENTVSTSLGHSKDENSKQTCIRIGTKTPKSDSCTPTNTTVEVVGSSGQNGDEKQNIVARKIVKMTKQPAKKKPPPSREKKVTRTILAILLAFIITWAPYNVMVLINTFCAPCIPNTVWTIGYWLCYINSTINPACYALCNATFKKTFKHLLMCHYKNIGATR

[5] = biological target: Muscarinic acetylcholine receptor M3 (Homo sapiens, UniProt P20309); test: Binding affinity towards cloned human muscarinic acetylcholine receptor M3 stably expressed in CHO-K1 cells using [3H]N-methylscopolamine
Sequence of Muscarinic acetylcholine receptor M3 (P20309 whole entry): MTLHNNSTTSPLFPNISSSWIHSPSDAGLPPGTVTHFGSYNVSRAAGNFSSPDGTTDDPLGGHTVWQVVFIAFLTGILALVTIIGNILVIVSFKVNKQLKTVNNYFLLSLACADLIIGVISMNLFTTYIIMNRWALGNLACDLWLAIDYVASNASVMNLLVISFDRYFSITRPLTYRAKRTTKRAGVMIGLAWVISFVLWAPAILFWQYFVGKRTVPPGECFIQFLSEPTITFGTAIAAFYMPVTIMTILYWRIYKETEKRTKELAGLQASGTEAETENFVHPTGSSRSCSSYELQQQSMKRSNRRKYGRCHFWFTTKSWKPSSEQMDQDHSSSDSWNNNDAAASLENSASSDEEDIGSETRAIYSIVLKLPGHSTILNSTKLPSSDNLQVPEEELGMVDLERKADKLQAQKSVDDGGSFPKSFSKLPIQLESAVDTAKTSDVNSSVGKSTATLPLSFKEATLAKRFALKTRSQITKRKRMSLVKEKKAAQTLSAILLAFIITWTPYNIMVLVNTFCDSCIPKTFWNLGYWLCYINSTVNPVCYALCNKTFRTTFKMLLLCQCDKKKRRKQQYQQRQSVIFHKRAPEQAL

Structure (SMILES)	Ki [1]	Ki (Histamine H1 receptor)	Ki [2]	Ki [3]	Ki [4]	Ki [5]
C[C@@H](C1=C(CCN(C)C)Cc2ccccc21)c1ccccn1	759 nM	69.2 nM	295 nM	191 nM	30.2 nM	138 nM
COc1ccc2c(c1)CC(CCN(C)C)=C2C(C)c1ccccn1 (configuration not stated)	6030 nM		4170 nM	1550 nM	1070 nM	1170 nM
CC(C1=C(CCN(C)C)Cc2cc(Cl)ccc21)c1ccccn1 (configuration not stated)	724 nM	0.813 nM	331 nM	151 nM	33.1 nM	95.5 nM
CN(C)CCNC(=O)C1=C(Cc2ccncc2)c2ccccc2C1	41700 nM		87100 nM	53700 nM	93300 nM	135000 nM
CCN(CC)CCC1=C(C(C)c2ccccn2)c2ccccc2C1 (configuration not stated)	2090 nM		457 nM	447 nM	44.7 nM	955 nM
CC(C1=C(CCN(C)C)Cc2ccc(Cl)cc21)c1ccccn1 (configuration not stated)	912 nM		741 nM	347 nM	363 nM	501 nM
CC(C1=C(CCCN(C)C)Cc2ccccc21)c1ccccn1 (configuration not stated)	3240 nM		1700 nM	891 nM	263 nM	575 nM
CN(C)CCC1=C(Cc2ccccn2)c2ccccc2C1	3630 nM		2400 nM	1580 nM	234 nM	1550 nM
CN(C)CCOC(=O)C1=C(Cc2cccnc2)c2ccccc2C1	11200 nM		13200 nM	3550 nM	6030 nM	8130 nM
CN(C)CCC1=C(Cc2ccncc2)c2ccccc2C1	10200 nM		8320 nM	4270 nM	6760 nM	11700 nM
CCCC(C1=C(CCN(C)C)Cc2ccccc21)c1ccccn1 (configuration not stated)	302 nM		617 nM	245 nM	676 nM	631 nM
CC(C1=C(CCN(C)C)Cc2ccccc21)c1ccccc1 (configuration not stated)	309 nM		372 nM	158 nM	257 nM	288 nM
CN(C)CCC1=C(C(c2ccccc2)c2ccccn2)c2ccccc2C1 (configuration not stated)	66.1 nM		129 nM	43.7 nM	229 nM	67.6 nM
CC(C1=C(CN(C)C(C)C)Cc2ccccc21)c1ccccn1 (configuration not stated)	1120 nM		603 nM	229 nM	51.3 nM	741 nM
CC(C1=C(CCN(C)CCF)Cc2ccccc21)c1ccccn1 (configuration not stated)	2000 nM	7.24 nM	437 nM	603 nM	32.4 nM	708 nM
CN(C)CCOC(=O)C1=C(Cc2ccccn2)c2ccccc2C1	17400 nM		14800 nM	5370 nM	4900 nM	8910 nM
COc1ccc2c(c1)C(C(C)c1ccccn1)=C(CCN(C)C)C2 (configuration not stated)	8910 nM		8510 nM	3720 nM	1020 nM	3160 nM
CSc1ccc2c(c1)C(C(C)c1ccccn1)=C(CCN(C)C)C2 (configuration not stated)	3240 nM		2000 nM	871 nM	912 nM	1050 nM

Structure (SMILES)	Ki [1]	Ki (Histamine H1 receptor)	Ki [2]	Ki [3]	Ki [4]	Ki [5]
CN(C)CCNC(=O)C1=C(Cc2ccccn2)c2ccccc2C1	45700 nM		26900 nM	16200 nM	14800 nM	24000 nM
Cc1ccc2c(c1)C(C(C)c1ccccn1)=C(CCN(C)C)C2 (configuration not stated)	5890 nM		3240 nM	1620 nM	1950 nM	2510 nM
CC(C1=C(CCN(C)C)Cc2ccc(F)cc21)c1ccccn1 (configuration not stated)	1050 nM		646 nM	331 nM	112 nM	263 nM
CCC(C1=C(CCN(C)C)Cc2cc(Cl)ccc21)c1ccccn1 (configuration not stated)	776 nM		832 nM	224 nM	107 nM	282 nM
CCC(C1=C(CCN(C)C)Cc2ccccc21)c1ccccn1 (configuration not stated)	676 nM		661 nM	240 nM	97.7 nM	309 nM
Cc1ccc2c(c1)CC(CCN(C)C)=C2C(C)c1ccccn1 (configuration not stated)	1450 nM		1410 nM	562 nM	589 nM	501 nM
CC(C1=C(CCN2CCCCC2)Cc2ccccc21)c1ccccn1 (configuration not stated)	2340 nM		1910 nM	1910 nM	851 nM	1780 nM
CC(C1=C(CCN2CCCC2)Cc2ccccc21)c1ccccn1 (configuration not stated)	2000 nM		1230 nM	1050 nM	398 nM	1910 nM
CN(C)CCC1=C(Cc2cccnc2)c2ccccc2C1	7940 nM		7410 nM	3720 nM	5370 nM	8130 nM
CC(C1=C(CCN(C)C(C)C)Cc2ccccc21)c1ccccn1 (configuration not stated)	2190 nM		1000 nM	871 nM	145 nM	1820 nM
CN(C)CCNC(=O)C1=C(Cc2cccnc2)c2ccccc2C1	66100 nM		46800 nM	49000 nM	39800 nM	49000 nM
CC(C1=C(CCN2CCOCC2)Cc2ccccc21)c1ccccn1 (configuration not stated)	2690 nM		4170 nM	4370 nM	1450 nM	2750 nM
CN(C)CCC1=C(C(C)(C)c2ccccn2)c2ccccc2C1	372 nM		81.3 nM	52.5 nM	15.5 nM	25.7 nM
CC(C1=C(CN(C)C)Cc2ccccc21)c1ccccn1 (configuration not stated)	87.1 nM	28.8 nM	97.7 nM	34.7 nM	12.3 nM	31.6 nM
CC(C1=C(CCN(C(C)C)C(C)C)Cc2ccccc21)c1ccccn1 (stereo in doubt; 19)	2190 nM		741 nM	741 nM	25.1 nM	2240 nM
CC(C1=C(CCN(C(C)C)C(C)C)Cc2ccccc21)c1ccccn1 (stereo in doubt; (+)-19)	5130 nM	219 nM	5500 nM	5890 nM	575 nM	20900 nM
CC(C1=C(CCN(C(C)C)C(C)C)Cc2ccccc21)c1ccccn1 (stereo in doubt; (-)-19)	11700 nM	2450 nM	1780 nM	1550 nM	42.7 nM	4070 nM
CC(C1=C(CCN(C)C)Cc2ccccc21)c1ccccn1 (configuration not stated) [DIMETHINDENE]		0.692 nM				
